From ChEMBL document CHEMBL3297708, “Lead optimization of a novel series of imidazo[1,2-a]pyridine amides leading to a clinical candidate (Q203) as a multi- and extensively-drug-resistant anti-tuberculosis agent” (J Med Chem, 2014)
Converted amounts (≈) assume the structure as drawn.

Legend:
[1] = Half life in mouse liver microsomes; assay type: ADME
Summary of the method: (§1)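 Metabolic stability measured by incubation in human or mouse liver microsomal preparations; half-life reported.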

[2] = target: Cytochrome P450 3A4 (Homo sapiens, UniProt P08684); experiment: Inhibition of recombinant CYP3A4 (unknown origin) by LC/MS/MS analysis; assay type: ADME
Cytochrome P450 3A4, sequence (P08684 whole entry): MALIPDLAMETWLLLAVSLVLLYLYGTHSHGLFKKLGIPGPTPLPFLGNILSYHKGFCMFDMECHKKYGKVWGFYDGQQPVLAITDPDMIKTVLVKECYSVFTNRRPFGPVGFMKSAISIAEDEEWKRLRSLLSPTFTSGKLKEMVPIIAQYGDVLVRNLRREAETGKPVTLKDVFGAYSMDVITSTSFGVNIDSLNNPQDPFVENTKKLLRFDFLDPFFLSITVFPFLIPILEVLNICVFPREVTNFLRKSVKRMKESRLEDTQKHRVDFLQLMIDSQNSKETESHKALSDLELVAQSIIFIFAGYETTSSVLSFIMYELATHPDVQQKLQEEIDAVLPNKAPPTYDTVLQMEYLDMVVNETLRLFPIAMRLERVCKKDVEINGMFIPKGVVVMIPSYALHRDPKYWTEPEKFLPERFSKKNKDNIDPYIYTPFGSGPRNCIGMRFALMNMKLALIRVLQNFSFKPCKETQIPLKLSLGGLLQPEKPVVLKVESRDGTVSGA
Summary of the method: (§2)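 Recombinant CYP enzymes (5 pmol/mL) with substrate, in 100 mM potassium phosphate pH 7.4, 3.3 mM MgCl2, with or without 1 mM NADPH; incubated 10 min (CYP1A2, CYP2C9), 20 min (CYP2C19, CYP2D6), or 3 min (CYP3A4); stopped with cold stop solution containing tolbutamide internal standard; metabolite measured by LC-MS/MS.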

[3] = target: Cytochrome P450 2C9 (Homo sapiens, UniProt P11712); experiment: Inhibition of recombinant CYP2C9 (unknown origin) by LC/MS/MS analysis; assay type: ADME; summary of the method: as §2
Cytochrome P450 2C9, sequence (P11712 whole entry): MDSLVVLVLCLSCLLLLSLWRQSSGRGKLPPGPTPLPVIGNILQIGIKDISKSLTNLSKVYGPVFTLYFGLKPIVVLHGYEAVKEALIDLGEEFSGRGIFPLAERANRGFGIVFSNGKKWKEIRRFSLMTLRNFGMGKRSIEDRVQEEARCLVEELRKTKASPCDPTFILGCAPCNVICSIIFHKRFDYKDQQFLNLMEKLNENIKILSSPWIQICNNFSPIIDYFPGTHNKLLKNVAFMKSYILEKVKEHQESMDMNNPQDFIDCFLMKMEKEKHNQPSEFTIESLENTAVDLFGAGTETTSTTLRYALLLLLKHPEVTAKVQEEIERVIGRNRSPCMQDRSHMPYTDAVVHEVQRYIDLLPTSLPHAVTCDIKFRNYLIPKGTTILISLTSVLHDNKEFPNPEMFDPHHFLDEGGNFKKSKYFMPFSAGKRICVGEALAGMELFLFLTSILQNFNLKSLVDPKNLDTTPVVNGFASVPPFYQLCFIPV

[4] = Elimination half life in mouse at 2 mg/kg, iv; assay type: ADME, organism-based; design: dose 2 mg/kg, route intravenous; conditions: in vivo, read-out: beta t1/2 (converted)
Summary of the method: (§3)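 Mice dosed at 2 mg/kg i.v. and 10 mg/kg p.o.; plasma sampled and PK parameters (half-life, clearance, volume of distribution, Cmax, Tmax, AUC, oral bioavailability) derived from the plasma concentration–time profiles.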

[5] = Solubility of the compound in aqueous solution at pH 2.1; assay type: physicochemical
[6] = tested on: Mycobacterium tuberculosis; experiment: Antimycobacterial activity against Mycobacterium tuberculosis H37Rv infected in BALB/c mouse assessed as lung bacterial load administered 3 weeks after infection via oral gavage for 28 days, five times per week measured per lung; assay type: functional, organism-based
Summary of the method: (§4)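 BALB/c mice infected intranasally with 2 x10^2 to 2 x 10^3 CFU M. tuberculosis H37Rv; oral gavage treatment started 3 weeks post-infection, given five times per week for 28 days; lung bacterial burden enumerated as log10 CFU per lung; values reported ± spread; untreated infected mice as baseline.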

[7] = Solubility of the compound in phosphate buffer at pH 7.4; assay type: physicochemical
[8] = Tmax in mouse at 10 mg/kg, po; assay type: ADME, organism-based; design: dose 10 mg/kg, route oral; conditions: in vivo; summary of the method: as §3
[9] = target: Cytochrome P450 2C19 (Homo sapiens, UniProt P33261); experiment: Inhibition of recombinant CYP2C19 (unknown origin) by LC/MS/MS analysis; assay type: ADME; summary of the method: as §2
Cytochrome P450 2C19, sequence (P33261 whole entry): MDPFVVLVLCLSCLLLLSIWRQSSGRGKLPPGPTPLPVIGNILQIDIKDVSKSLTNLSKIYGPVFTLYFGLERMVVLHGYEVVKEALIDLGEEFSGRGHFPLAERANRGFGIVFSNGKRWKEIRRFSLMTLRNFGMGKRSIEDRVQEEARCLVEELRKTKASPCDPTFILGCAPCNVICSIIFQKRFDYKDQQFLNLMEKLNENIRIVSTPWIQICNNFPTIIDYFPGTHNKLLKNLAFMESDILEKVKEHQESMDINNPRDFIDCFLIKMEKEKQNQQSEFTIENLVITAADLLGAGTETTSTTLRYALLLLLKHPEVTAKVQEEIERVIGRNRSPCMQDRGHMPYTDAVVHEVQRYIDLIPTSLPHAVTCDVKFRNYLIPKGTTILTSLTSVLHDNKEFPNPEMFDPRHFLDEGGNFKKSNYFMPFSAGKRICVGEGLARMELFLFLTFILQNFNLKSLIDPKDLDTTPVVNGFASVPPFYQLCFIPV

[10] = Oral bioavailability in mouse at 10 mg/kg; assay type: ADME, organism-based; conditions: in vivo; summary of the method: as §3
[11] = tested on: Mycobacterium tuberculosis; experiment: Antimycobacterial activity against Mycobacterium tuberculosis H37Rv infected in BALB/c mouse assessed as lung bacterial load at 50 mg/kg administered 3 weeks after infection via oral gavage for 28 days, five times per week measured per lung (reference value: 7.24 +/- 0.17 log10 CFU); assay type: functional; summary of the method: as §4
[12] = tested on: Mycobacterium tuberculosis; experiment: Antimycobacterial activity against Mycobacterium tuberculosis H37Rv infected in BALB/c mouse assessed as lung bacterial load at 10 mg/kg administered 3 weeks after infection via oral gavage for 28 days, five times per week measured per lung (reference value: 7.24 +/- 0.17 log10 CFU); assay type: functional; summary of the method: as §4
[13] = AUC (0 to infinity) in mouse at 10 mg/kg, po; assay type: ADME, organism-based; design: time infinity, dose 10 mg/kg, route oral; conditions: plasma; summary of the method: as §3
[14] = target: Cytochrome P450 2D6 (Homo sapiens, UniProt P10635); experiment: Inhibition of recombinant CYP2D6 (unknown origin) by LC/MS/MS analysis; assay type: ADME; summary of the method: as §2
Cytochrome P450 2D6, sequence (P10635 whole entry): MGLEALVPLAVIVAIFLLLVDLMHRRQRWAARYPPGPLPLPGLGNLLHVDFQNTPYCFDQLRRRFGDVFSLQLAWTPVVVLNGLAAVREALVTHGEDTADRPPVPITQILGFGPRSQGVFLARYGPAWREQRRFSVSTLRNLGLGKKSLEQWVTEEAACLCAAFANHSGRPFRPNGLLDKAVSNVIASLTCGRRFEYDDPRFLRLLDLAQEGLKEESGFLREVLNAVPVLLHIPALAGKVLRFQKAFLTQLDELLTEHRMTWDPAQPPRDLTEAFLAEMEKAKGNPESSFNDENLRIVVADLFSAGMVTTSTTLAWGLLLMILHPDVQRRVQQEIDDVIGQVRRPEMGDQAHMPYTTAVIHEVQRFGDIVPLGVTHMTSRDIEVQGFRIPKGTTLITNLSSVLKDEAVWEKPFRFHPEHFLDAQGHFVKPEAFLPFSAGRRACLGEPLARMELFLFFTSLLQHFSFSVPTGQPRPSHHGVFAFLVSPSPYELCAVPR

[15] = tested on: Mycobacterium tuberculosis; experiment: Antimycobacterial activity against Mycobacterium tuberculosis H37Rv in macrophages; assay type: functional
Summary of the method: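 M. tuberculosis H37Rv replicating inside macrophages; intracellular MIC80 determined, i.e. concentration inhibiting 80% of growth.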

[16] = tested on: Mycobacterium tuberculosis; experiment: Antimycobacterial activity against Mycobacterium tuberculosis H37Rv infected in BALB/c mouse assessed as lung bacterial load at 2 mg/kg administered 3 weeks after infection via oral gavage for 28 days, five times per week measured per lung (reference value: 7.24 +/- 0.17 log10 CFU); assay type: functional; summary of the method: as §4
[17] = Volume of distribution at steady state in mouse at 2 mg/kg, iv; assay type: ADME, organism-based; design: dose 2 mg/kg, route intravenous; conditions: in vivo, read-out: Vdss; summary of the method: as §3
[18] = Cmax in mouse at 10 mg/kg, po; assay type: ADME, organism-based; design: dose 10 mg/kg, route oral; conditions: in vivo; summary of the method: as §3
[19] = Clearence in mouse at 2 mg/kg, iv; assay type: ADME, organism-based; design: dose 2 mg/kg, route intravenous; conditions: in vivo; summary of the method: as §3
[20] = tested on: Mycobacterium tuberculosis; experiment: Antimycobacterial activity against Mycobacterium tuberculosis H37Rv in liquid broth culture medium; assay type: functional
Summary of the method: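 M. tuberculosis H37Rv replicating in liquid broth culture medium; MIC80 determined, i.e. concentration inhibiting 80% of growth.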

[21] = target: T1, Cytochrome P450 1A2 (Homo sapiens, UniProt P05177); experiment: Inhibition of recombinant CYP1A2 (unknown origin) by LC/MS/MS analysis; assay type: ADME; summary of the method: as §2
T1 sequence (P05177 whole entry): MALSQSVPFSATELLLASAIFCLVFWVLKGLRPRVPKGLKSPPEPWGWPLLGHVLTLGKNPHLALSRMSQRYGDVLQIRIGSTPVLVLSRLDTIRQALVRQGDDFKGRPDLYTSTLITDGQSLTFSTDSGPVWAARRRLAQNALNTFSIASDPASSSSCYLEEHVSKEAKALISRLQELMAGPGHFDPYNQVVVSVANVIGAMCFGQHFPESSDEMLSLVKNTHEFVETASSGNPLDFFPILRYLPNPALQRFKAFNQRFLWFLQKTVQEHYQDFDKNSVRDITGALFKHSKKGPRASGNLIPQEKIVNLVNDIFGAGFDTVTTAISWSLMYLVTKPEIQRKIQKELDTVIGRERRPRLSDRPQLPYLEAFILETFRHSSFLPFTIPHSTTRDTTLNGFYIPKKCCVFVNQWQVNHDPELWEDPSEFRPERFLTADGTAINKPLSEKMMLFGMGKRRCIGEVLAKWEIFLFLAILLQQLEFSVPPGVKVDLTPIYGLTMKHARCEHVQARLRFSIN

[22] = Half life in mouse at 10 mg/kg, po; assay type: ADME, organism-based; design: dose 10 mg/kg, route oral; conditions: in vivo; summary of the method: as §3
[23] = Half life in human liver microsomes; assay type: ADME; summary of the method: as §1
[24] = tested on: Mycobacterium tuberculosis; experiment: Antimycobacterial activity against Mycobacterium tuberculosis H37Rv infected in BALB/c mouse assessed as lung bacterial load at 15 mg/kg administered 3 weeks after infection via oral gavage for 28 days, five times per week measured per lung (reference value: 7.24 +/- 0.17 log10 CFU); assay type: functional; summary of the method: as §4

Row | SMILES | half-life [1] [h] | IC50 [2] [µM] | IC50 [3] [µM] | half-life [4] [h] | solubility [5] [µg/mL] | solubility [7] [µg/mL] | Tmax [8] [h] | IC50 [9] [µM] | bioavailability [10] [%] | AUC(0-inf) [13] [ng·h/mL] | IC50 [14] [µM] | MIC80 [15] [nM] | Vd [17] [L/kg] | Cmax [18] [ng/mL] | clearance [19] [mL/min/kg] | MIC80 [20] [nM] | IC50 [21] [µM] | half-life [22] [h] | half-life [23] [h] | other results
1 | CCc1nc2cc(Cl)ccn2c1C(=O)NCc1ccc(N2CCC(c3ccc(OC(F)(F)F)cc3)CC2)cc1 | > 2 | > 100 | 0.14 | 62.3 | 55.8 (≈ 100 µM) | 1.32 (≈ 2.37 µM) | 2 | 0.29 | 80.2 | 27300 | > 100 | 3.7 (≈ 2.06 ng/mL) | 14.3 | 1990 | 3.15 | 4 (≈ 2.23 ng/mL) | > 100 | 21.3 | > 2 | inhibition [6]: Dose-dependent effect; log10cfu [11]: 5.65; log10cfu [12]: 5.72; log10cfu [16]: 6.23
2 | CCc1nc2ccc(Cl)cn2c1C(=O)NCc1ccc(N2CCC(c3ccc(OC(F)(F)F)cc3)CC2)cc1 [TELACEBEC] | > 2 | > 100 | > 100 | 16.5 | 41.5 (≈ 74.5 µM) | 1.71 (≈ 3.07 µM) | 2 | > 100 | 90.7 | 44100 | > 100 | 1.43 (≈ 0.797 ng/mL) | 5.27 | 1490 | 4 | 4 (≈ 2.23 ng/mL) | > 100 | 23.4 | > 2 | 
3 | CCc1nc2ccc(Cl)cn2c1C(=O)NCc1ccc(N2CCN(c3ccc(F)cc3)CC2)cc1 | 0.555 | 0.49 | 1.33 |  | 38.5 (≈ 78.3 µM) | 1.31 (≈ 2.66 µM) |  | 1.32 |  |  | > 40 | 0.3 (≈ 0.148 ng/mL) |  |  |  | < 0.5 | > 40 |  | > 2 | 
4 | CCc1nc2ccc(Cl)cn2c1C(=O)NCc1ccc(N2CCC(c3ccc(F)cc3)CC2)cc1 | 0.338 | > 40 | > 40 |  | 38.5 (≈ 78.5 µM) | 3.99 (≈ 8.13 µM) |  | > 40 |  |  | > 40 | 0.36 (≈ 0.177 ng/mL) |  |  |  | < 0.5 | > 40 |  | 1.04 | 
5 | CCc1nc2ccc(Cl)cn2c1C(=O)NCc1ccc(N2CCN(c3ccc(OC(F)(F)F)cc3)CC2)cc1 | > 1 | 11.5 | 0.57 |  | 12.1 (≈ 21.6 µM) | 1.1 (≈ 1.97 µM) |  | > 40 |  |  | > 40 | 0.23 (≈ 0.128 ng/mL) |  |  |  | < 0.5 | > 40 |  | > 2 | 
6 | CCc1nc2ccc(Cl)cn2c1C(=O)NCc1ccc(N2CCC(c3ccc(Cl)cc3)CC2)cc1 | 1.93 | > 40 | 0.26 |  | 39.7 (≈ 78.3 µM) | 2.59 (≈ 5.1 µM) |  | 6.77 |  |  | > 40 | 1.3 (≈ 0.66 ng/mL) |  |  |  | 4.1 (≈ 2.08 ng/mL) | > 40 |  | 0.965 | 
7 | NNC(=O)c1ccncc1 [ISONIAZID] |  |  |  |  |  |  |  |  |  |  |  | 617 (≈ 84.6 ng/mL) |  |  |  | 449 (≈ 61.6 ng/mL) |  |  |  | log10cfu [24]: 5.01; inhibition [6]: Dose-dependent effect
8 | CCc1nc2cc(Cl)ccn2c1C(=O)NCc1ccc(N2CCN(c3ccc(F)cc3)CC2)cc1 | 0.555 | > 40 | > 40 | 6.15 |  |  | 2 | > 40 | 69.9 | 59600 | > 40 | 0.3 (≈ 0.148 ng/mL) | 0.877 | 4450 | 1.9 | 5.7 (≈ 2.8 ng/mL) | > 40 | 9.4 | > 2 | 
